Source: ChEMBL document CHEMBL5030505, “Assessment of NR4A Ligands That Directly Bind and Modulate the Orphan Nuclear Receptor Nurr1” (J Med Chem, 2020)
Active and inactive are the calls of the source. The rule behind the calls is not given here.

Assays:
Format in all cases: cell-based
[1] = target: Nuclear receptor subfamily 4 group A member 2 (Homo sapiens) (UniProt P43354); assay: Modulation of full length human Nurr1 expressed in HEK293T cells co-transfected with RXRalpha and luciferase reporter plasmid harboring NurRE response element assessed as decrease in luciferase activity at 1.95 to 125 uM incubated for 18 hrs by luciferase reporter gene assay; conditions: filed as modulator, dose 1.95-125 µM
Nuclear receptor subfamily 4 group A member 2 (Homo sapiens), sequence (P43354 whole entry): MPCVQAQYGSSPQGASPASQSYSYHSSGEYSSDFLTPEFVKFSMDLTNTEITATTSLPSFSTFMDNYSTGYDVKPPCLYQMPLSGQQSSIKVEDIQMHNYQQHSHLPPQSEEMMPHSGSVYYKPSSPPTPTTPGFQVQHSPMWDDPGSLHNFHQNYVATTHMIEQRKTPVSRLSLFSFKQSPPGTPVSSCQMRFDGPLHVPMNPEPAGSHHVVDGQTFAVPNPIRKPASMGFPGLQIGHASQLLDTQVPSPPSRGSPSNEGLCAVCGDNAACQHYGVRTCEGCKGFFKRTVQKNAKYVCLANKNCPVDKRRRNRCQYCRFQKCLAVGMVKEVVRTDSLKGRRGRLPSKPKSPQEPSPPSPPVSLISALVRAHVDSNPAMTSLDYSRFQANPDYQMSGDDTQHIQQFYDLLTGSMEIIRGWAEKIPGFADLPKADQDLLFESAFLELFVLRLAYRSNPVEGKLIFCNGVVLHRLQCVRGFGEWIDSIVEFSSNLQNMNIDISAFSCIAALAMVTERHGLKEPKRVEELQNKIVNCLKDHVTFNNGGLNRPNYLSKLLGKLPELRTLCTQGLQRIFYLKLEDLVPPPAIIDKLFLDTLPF
Method in brief: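 Full-length Nurr1 plasmid, alone (2 μg) or 1 μg plus full-length RXRα (1 μg), cotransfected with 3xNBRE- or 3xNurRE-luciferase reporter (6 μg) using Lipofectamine 2000, 18 h. Cells replated at 10,000/well for 4 h. Four ligand concentrations, or vehicle (water, ethanol or DMSO), added in quadruplicate for 18 h. Luciferase read. Fold change vs vehicle, mean ± s.e.m., one-way ANOVA vs vehicle.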

[2] = target: Nuclear receptor subfamily 4 group A member 2 (Homo sapiens) (UniProt P43354); assay: Modulation of full length human Nurr1 expressed in SK-N-BE(2) cells co-transfected with luciferase reporter plasmid harboring NurRE response element assessed as increase in luciferase activity at 1.95 to 125 uM incubated for 18 hrs by luciferase reporter gene assay; conditions: SKNBE2, filed as modulator, dose 1.95-125 µM
Method in brief: (§1)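 Transfection of SK-N-BE(2)-C cells (1:1 EMEM/F12, 10% FBS, 37°C, 5% CO2) used full-length Nurr1 alone (2 μg, no RXRα) with 3xNBRE- or 3xNurRE-luciferase reporter (6 μg) for 18 h. Cells were replated at 10,000/well for 4 h, then exposed to ligand or vehicle in quadruplicate for 18 h. Luminescence was expressed as fold over vehicle, as mean ± s.e.m. (n=4) from 2 independent experiments, one-way ANOVA against vehicle.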

[3] = target: Nuclear receptor subfamily 4 group A member 2 (Homo sapiens) (UniProt P43354); assay: Modulation of full length human Nurr1 expressed in SK-N-BE(2) cells co-transfected with luciferase reporter plasmid harboring NBRE response element assessed as increase in luciferase activity at 1.95 to 125 uM incubated for 18 hrs by luciferase reporter gene assay; conditions: SKNBE2, filed as modulator, dose 1.95-125 µM; method in brief: as §1
[4] = target: Nuclear receptor subfamily 4 group A member 2 (Homo sapiens) (UniProt P43354); assay: Modulation of full length human Nurr1 expressed in SK-N-BE(2) cells co-transfected with RXRalpha and luciferase reporter plasmid harboring NBRE response element assessed as increase in luciferase activity at 1.95 to 125 uM incubated for 18 hrs by luciferase reporter gene assay; conditions: SKNBE2, filed as modulator, dose 1.95-125 µM
Method in brief: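 SK-N-BE(2)-C cells were kept in 1:1 EMEM/F12 with 10% FBS at 37°C and 5% CO2. They were cotransfected with full-length Nurr1 (1 μg), full-length RXRα (1 μg) and 3xNBRE- or 3xNurRE-luc reporter (6 μg) for 18 h, replated at 10,000 cells/well for 4 h, and then treated with ligand or vehicle in quadruplicate for 18 h. The readout was luciferase luminescence as fold over vehicle, reported as mean ± s.e.m. (n=4) from 2 independent experiments, one-way ANOVA.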

[5] = target: Nuclear receptor subfamily 4 group A member 2 (Homo sapiens) (UniProt P43354); assay: Modulation of full length human Nurr1 expressed in PC12 cells co-transfected with luciferase reporter plasmid harboring NBRE response element assessed as increase in luciferase activity at 1.56 to 6.25 uM incubated for 18 by luciferase reporter gene assay; conditions: PC-12, filed as modulator, dose 1.56-6.25 µM, time 18.0 hrs
Method in brief: (§2)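 Cells transfected (Lipofectamine 2000, 18 h) with full-length Nurr1 expression plasmid (2 μg) and 3xNBRE- or 3xNurRE-luciferase reporter (6 μg), no internal control normalisation; replated 10,000 cells/well, 4 h; ligand or vehicle in quadruplicate for 18 h; Britelite Plus luminescence as fold change over vehicle. Mean ± s.e.m. (n=4); one-way ANOVA versus vehicle.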

HEK293T = assay: Modulation of Gal4-fused VP16 expressed in HEK293T cells co-transfected with UAS repoter gene assessed as decrease in luciferase activity at 1.56 to 6.25 uM incubated for 18 hrs by luciferase reporter gene assay; conditions: Human alphaherpesvirus 2, filed as modulator, dose 1.56-6.25 µM
Method in brief: (§3)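 Constitutive control: cells transfected (Lipofectamine 2000) with Gal4-VP16 expression plasmid (2 μg) plus 5xUAS-luciferase reporter (2 μg), 18 h; replated 10,000 cells/well, 4 h; ligand or vehicle in quadruplicate for 18 h; luciferase read by Britelite Plus; signal as fold change over vehicle-treated cells. Mean ± s.e.m. (n=4); one-way ANOVA versus vehicle.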

SKNBE2 = assay: Modulation of Gal4-fused VP16 expressed in SKNBE(2) cells co-transfected with UAS repoter gene assessed as decrease in luciferase activity at 1.56 to 6.25 uM incubated for 18 hrs by luciferase reporter gene assay; conditions: Human alphaherpesvirus 2, filed as modulator, dose 1.56-6.25 µM; method in brief: as §3
[6] = target: Nuclear receptor subfamily 4 group A member 2 (Homo sapiens) (UniProt P43354); assay: Modulation of full length human Nurr1 expressed in SKNBE(2) cells co-transfected with RXRalpha and luciferase reporter plasmid harboring NurRE response element assessed as decrease in luciferase activity at 1.56 to 6.25 uM incubated for 18 by luciferase reporter gene assay; conditions: SKNBE2, filed as modulator, dose 1.56-6.25 µM, time 18.0 hrs
[7] = target: Nuclear receptor subfamily 4 group A member 2 (Homo sapiens) (UniProt P43354); assay: Modulation of full length human Nurr1 expressed in PC12 cells co-transfected with luciferase reporter plasmid harboring NBRE response element assessed as decrease in luciferase activity at 1.56 to 6.25 uM incubated for 18 by luciferase reporter gene assay; conditions: PC-12, filed as modulator, dose 1.56-6.25 µM, time 18.0 hrs; method in brief: as §2
[8] = target: Nuclear receptor subfamily 4 group A member 2 (Homo sapiens) (UniProt P43354); assay: Modulation of full length human Nurr1 expressed in SKNBE(2) cells co-transfected with luciferase reporter plasmid harboring NurRE response element assessed as decrease in luciferase activity at 1.56 to 6.25 uM incubated for 18 by luciferase reporter gene assay; conditions: SKNBE2, filed as modulator, dose 1.56-6.25 µM, time 18.0 hrs; method in brief: as §2
[9] = target: Nuclear receptor subfamily 4 group A member 2 (Homo sapiens) (UniProt P43354); assay: Modulation of full length human Nurr1 expressed in HEK293T cells co-transfected with RXRalpha and luciferase reporter plasmid harboring NurRE response element assessed as decrease in luciferase activity at 1.56 to 6.25 uM incubated for 18 by luciferase reporter gene assay; conditions: filed as modulator, dose 1.56-6.25 µM, time 18.0 hrs
[10] = target: Nuclear receptor subfamily 4 group A member 2 (Homo sapiens) (UniProt P43354); assay: Modulation of full length human Nurr1 expressed in PC12 cells co-transfected with RXRalpha and luciferase reporter plasmid harboring NurRE response element assessed as increase in luciferase activity at 1.56 to 6.25 uM incubated for 18 by luciferase reporter gene assay; conditions: PC-12, filed as modulator, dose 1.56-6.25 µM, time 18.0 hrs
[11] = target: Nuclear receptor subfamily 4 group A member 2 (Homo sapiens) (UniProt P43354); assay: Modulation of full length human Nurr1 expressed in SKNBE(2) cells co-transfected with RXRalpha and luciferase reporter plasmid harboring NurRE response element assessed as increase in luciferase activity at 1.56 to 6.25 uM incubated for 18 by luciferase reporter gene assay; conditions: SKNBE2, filed as modulator, dose 1.56-6.25 µM, time 18.0 hrs
[12] = target: Nuclear receptor subfamily 4 group A member 2 (Homo sapiens) (UniProt P43354); assay: Modulation of full length human Nurr1 expressed in PC12 cells co-transfected with RXRalpha and luciferase reporter plasmid harboring NurRE response element assessed as decrease in luciferase activity at 1.56 to 6.25 uM incubated for 18 by luciferase reporter gene assay; conditions: PC-12, filed as modulator, dose 1.56-6.25 µM, time 18.0 hrs
HEK-293T = assay: Cytotoxicity against human HEK293T cells assessed as reduction in cell viability at 5 to 100 uM incubated for 18 hrs by Cell titer-glo assay; conditions: dose 5-100 µM
Method in brief: (§4)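 Cells seeded at 1.5 million per 10-cm dish. Next day they were replated at 10,000 cells/well and rested 4 h. Ligand or vehicle (water, ethanol or DMSO, by ligand) was added in dose-response format in quadruplicate. After 18 h, viability was read by CellTiter-Glo luminescence. Data are mean ± s.e.m., generally representative of 2 independent experiments. One-way ANOVA versus vehicle.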

SK-N-BE(2) = assay: Cytotoxicity against human SKNBE2 cells assessed as reduction in cell viability at 5 to 100 uM incubated for 18 hrs by Cell titer-glo assay; conditions: dose 5-100 µM; method in brief: as §4

CCN(CC)Cc1cc(Nc2ccnc3cc(Cl)ccc23)ccc1O [AMODIAQUINE]
Activity [1]: Active
Activity [2]: Active
Activity [3]: Active
Activity [4]: Active

CC1=C(O)C(=O)C=C2C1=CC=C1[C@@]2(C)CC[C@@]2(C)[C@@H]3C[C@](C)(C(=O)O)CC[C@]3(C)CC[C@]12C [CELASTROL]
Activity [5]: Active
Activity (HEK293T): Active
Activity (SKNBE2): Active
Activity [6]: Active
Activity [7]: Active
Activity [8]: Active
Activity [9]: Active
Activity [10]: Active
Activity [11]: Active
Activity [12]: Active

CCN(CC)CCCC(C)Nc1ccnc2cc(Cl)ccc12 (stereo not given) [CHLOROQUINE]
Activity [1]: Active
Activity [2]: Active
Activity [3]: Active
Activity [4]: Active

CCCCCCCC(=O)c1c(O)cc(O)cc1CC(=O)OCC [CYTOSPORONE B]
Activity (HEK-293T): Toxic
Activity (SK-N-BE(2)): Toxic
